# Source: ChEMBL document CHEMBL2396604, “Synthesis and structure activity relationship of tetrahydroisoquinoline-based potentiators of GluN2C and GluN2D containing N-methyl-D-aspartate receptors” (J Med Chem, 2013)
# Activity calls are given as the source filed them. No cut-off for these calls is given here.
# Experiments:
# [1] = biological target: Glutamate NMDA receptor; Grin1/Grin2a (Rattus norvegicus) (UniProt P35439+Q00959); experiment: Activity at rat recombinant GluN1/GluN2A receptor expressed in Xenopus oocytes assessed as potentiation of glycine/glutamate-induced effect at 100 uM by two-electrode voltage clamp technique relative to control; assay type: cell-based; settings: Oocyte
# How it was run: (§1)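 Two-electrode voltage clamp of oocytes at -40 mV, 2–5 days after cRNA injection. Bath solution (mM) 90 NaCl, 1.0 KCl, 0.5 BaCl₂, 0.005 EDTA, 10 HEPES, pH 7.4, 23°C. Compound applied with 100 µM glutamate plus 30 µM glycine; DMSO 0.05–0.5% final. Current expressed as percent of response without compound. For GluN2A, some oocytes were pretreated with 50 µM BAPTA-AM for 10 min or injected with K-BAPTA.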
# [2] = biological target: Glutamate receptor 1 (Rattus norvegicus) (UniProt P19490); experiment: Activity at rat recombinant GluA1 receptor expressed in Xenopus oocytes assessed as effect on glutamate-induced response by two-electrode voltage clamp technique; assay type: cell-based; settings: Oocyte
# How it was run: (§2)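 Oocytes injected with 1–5 ng cRNA, kept in Barth's solution at 15°C for 2–5 days. Clamped at -40 mV in 90 NaCl, 1.0 KCl, 0.5 BaCl₂, 0.005 EDTA, 10 HEPES (mM), pH 7.4, 23°C. Receptors activated by 100 µM glutamate with compound co-applied. GluK2 oocytes pretreated with 10 µM concanavalin A for 10 min. DMSO 0.05–0.5% final.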
# [3] = biological target: Glutamate receptor ionotropic, kainate 2 (Rattus norvegicus) (UniProt P42260); experiment: Activity at rat recombinant GluK2 receptor expressed in Xenopus oocytes assessed as effect on glutamate-induced response by two-electrode voltage clamp technique; assay type: cell-based; settings: Oocyte; how it was run: as §2
# [4] = biological target: Glutamate NMDA receptor; Grin1/Grin2b (Rattus norvegicus) (UniProt P35439+Q00960); experiment: Activity at rat recombinant GluN1/GluN2B receptor expressed in Xenopus oocytes assessed as potentiation of glycine/glutamate-induced effect at 100 uM by two-electrode voltage clamp technique relative to control; assay type: cell-based; settings: Oocyte; how it was run: as §1
# [5] = biological target: Ionotropic glutamate receptor NMDA 1/2D (Rattus norvegicus, UniProt P35439+Q62645); experiment: Activity at rat recombinant GluN1/GluN2D receptor assessed as potentiation of glycine/glutamate-induced activation by two-electrode voltage clamp technique; assay type: protein-complex assay
# [6] = biological target: Glutamate NMDA receptor; Grin1/Grin2c (Rattus norvegicus, UniProt P35439+Q00961); experiment: Activity at rat recombinant GluN1/GluN2C receptor assessed as potentiation of glycine/glutamate-induced activation by two-electrode voltage clamp technique; assay type: protein-complex assay
# [7] = biological target: Glutamate NMDA receptor; Grin1/Grin2c (Rattus norvegicus) (UniProt P35439+Q00961); experiment: Activity at rat recombinant GluN1/GluN2C receptor expressed in Xenopus oocytes assessed as potentiation of glycine/glutamate-induced activation at 100 uM by two-electrode voltage clamp technique relative to control; assay type: cell-based; settings: Oocyte; how it was run: as §1
# Sequence of Glutamate receptor 1 (Rattus norvegicus) (P19490 whole entry): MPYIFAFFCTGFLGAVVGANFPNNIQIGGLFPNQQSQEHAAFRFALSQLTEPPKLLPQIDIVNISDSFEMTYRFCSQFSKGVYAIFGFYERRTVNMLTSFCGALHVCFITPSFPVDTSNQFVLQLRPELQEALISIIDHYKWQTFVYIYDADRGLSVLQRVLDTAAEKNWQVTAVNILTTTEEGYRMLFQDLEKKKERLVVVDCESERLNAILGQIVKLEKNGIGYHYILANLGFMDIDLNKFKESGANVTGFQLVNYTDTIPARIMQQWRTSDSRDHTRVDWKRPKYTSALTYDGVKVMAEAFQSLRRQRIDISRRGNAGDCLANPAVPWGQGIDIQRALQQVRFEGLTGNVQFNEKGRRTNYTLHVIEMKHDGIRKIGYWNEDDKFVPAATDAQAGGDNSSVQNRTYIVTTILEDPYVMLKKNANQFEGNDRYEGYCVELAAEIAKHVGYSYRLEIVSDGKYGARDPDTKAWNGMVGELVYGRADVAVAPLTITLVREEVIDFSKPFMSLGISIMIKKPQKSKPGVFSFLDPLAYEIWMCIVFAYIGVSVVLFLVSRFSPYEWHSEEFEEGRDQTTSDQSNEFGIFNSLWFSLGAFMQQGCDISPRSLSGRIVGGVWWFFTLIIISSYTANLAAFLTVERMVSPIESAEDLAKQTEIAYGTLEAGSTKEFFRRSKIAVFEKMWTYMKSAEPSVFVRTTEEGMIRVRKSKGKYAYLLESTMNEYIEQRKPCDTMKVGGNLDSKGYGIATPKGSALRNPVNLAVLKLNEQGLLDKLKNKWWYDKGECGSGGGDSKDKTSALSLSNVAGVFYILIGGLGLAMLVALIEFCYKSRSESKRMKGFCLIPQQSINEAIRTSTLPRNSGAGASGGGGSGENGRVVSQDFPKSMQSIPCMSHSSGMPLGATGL
# Sequence of Glutamate receptor ionotropic, kainate 2 (Rattus norvegicus) (P42260 whole entry): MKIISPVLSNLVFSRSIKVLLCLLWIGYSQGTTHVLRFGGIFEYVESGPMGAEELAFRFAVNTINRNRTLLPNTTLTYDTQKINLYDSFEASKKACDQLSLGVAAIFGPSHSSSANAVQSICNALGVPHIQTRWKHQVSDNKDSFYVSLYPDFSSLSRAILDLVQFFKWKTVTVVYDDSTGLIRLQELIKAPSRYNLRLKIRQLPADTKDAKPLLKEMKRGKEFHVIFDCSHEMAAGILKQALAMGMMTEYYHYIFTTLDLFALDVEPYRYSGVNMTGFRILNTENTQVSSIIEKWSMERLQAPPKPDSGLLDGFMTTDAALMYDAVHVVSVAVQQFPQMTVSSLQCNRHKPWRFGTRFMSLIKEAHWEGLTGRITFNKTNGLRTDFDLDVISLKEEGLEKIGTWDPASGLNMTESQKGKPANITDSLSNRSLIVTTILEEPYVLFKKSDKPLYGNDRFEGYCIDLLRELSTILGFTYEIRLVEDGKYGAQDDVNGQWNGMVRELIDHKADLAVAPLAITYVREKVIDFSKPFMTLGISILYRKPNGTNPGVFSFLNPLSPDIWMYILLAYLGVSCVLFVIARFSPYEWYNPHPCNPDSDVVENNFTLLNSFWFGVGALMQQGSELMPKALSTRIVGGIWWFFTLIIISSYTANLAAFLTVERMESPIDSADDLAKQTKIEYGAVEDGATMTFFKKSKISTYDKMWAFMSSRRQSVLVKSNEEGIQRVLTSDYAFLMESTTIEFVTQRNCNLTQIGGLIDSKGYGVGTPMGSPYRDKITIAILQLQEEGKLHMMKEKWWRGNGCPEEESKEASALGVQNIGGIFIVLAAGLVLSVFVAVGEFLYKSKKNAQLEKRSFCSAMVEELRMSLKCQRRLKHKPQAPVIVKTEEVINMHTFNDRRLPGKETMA
# Sequence of Ionotropic glutamate receptor NMDA 1/2D (Q62645 whole entry, other chains not shown): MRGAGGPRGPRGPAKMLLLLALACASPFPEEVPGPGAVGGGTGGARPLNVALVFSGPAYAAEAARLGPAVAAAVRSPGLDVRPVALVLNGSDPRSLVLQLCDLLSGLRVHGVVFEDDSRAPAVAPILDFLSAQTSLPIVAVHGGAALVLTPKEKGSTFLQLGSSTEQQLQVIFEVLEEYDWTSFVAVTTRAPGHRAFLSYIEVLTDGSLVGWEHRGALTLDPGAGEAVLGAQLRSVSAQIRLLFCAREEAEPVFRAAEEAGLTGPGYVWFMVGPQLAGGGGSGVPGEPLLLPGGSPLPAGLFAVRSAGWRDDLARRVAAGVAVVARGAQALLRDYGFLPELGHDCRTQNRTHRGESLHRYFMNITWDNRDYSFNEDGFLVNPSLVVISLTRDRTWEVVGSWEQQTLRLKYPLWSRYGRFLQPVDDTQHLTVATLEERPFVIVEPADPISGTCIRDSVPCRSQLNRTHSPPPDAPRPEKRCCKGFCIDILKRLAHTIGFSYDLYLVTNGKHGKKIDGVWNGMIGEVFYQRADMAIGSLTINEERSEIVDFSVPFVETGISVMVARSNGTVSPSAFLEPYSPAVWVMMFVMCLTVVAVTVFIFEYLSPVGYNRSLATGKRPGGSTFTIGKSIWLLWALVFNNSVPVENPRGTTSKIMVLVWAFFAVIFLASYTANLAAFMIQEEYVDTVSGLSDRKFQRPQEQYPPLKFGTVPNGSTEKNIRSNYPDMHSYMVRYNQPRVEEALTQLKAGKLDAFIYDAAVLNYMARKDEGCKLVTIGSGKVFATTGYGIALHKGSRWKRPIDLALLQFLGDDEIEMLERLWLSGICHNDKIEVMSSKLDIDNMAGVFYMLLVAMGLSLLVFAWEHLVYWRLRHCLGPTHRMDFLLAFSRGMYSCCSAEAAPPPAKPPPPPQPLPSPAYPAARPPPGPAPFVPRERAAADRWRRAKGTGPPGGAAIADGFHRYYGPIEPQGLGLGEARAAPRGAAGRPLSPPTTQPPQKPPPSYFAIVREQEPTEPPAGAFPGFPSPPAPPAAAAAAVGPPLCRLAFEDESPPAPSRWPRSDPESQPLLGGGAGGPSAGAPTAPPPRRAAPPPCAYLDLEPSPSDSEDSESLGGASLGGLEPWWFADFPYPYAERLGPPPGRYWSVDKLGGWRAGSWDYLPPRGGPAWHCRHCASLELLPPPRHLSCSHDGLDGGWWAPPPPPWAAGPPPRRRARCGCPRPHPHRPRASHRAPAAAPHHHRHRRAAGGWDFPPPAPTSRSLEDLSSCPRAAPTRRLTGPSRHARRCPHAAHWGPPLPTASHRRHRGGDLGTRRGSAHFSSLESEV
Activity [2],EC50 [5] [µM],EC50 [6] [µM],SMILES,further results
inactive,–,–,COc1cc2c(cc1OC)CN(C(=O)c1ccccc1)CC2,–
inactive,11,12,COc1ccc(OCC2c3cc(OC)c(OC)cc3CCN2C(=O)c2ccccc2)cc1 (racemic),Activity [3]: inactive; Activity [4]: Active
–,–,4.1,COc1ccc(OCC2c3cc(OC)c(OC)cc3CCN2C(=O)c2ccc(Cl)cc2)cc1 (racemic),–
inactive,2.2,0.9,COc1ccc(OCC2c3cc(OC)c(OC)cc3CCN2C(=O)c2cccc(Br)c2)cc1 (racemic),Activity [3]: inactive
–,12,5.8,COc1ccc(OCC2c3cc(OC)c(OC)cc3CCN2C(=O)c2cccc(OC)c2)cc1 (racemic),Activity [4]: Active
–,13,11,COc1ccc(OCC2c3cc(OC)c(OC)cc3CCN2C(=O)c2cccc([N+](=O)[O-])c2)cc1 (racemic),Activity [1]: 70%
–,24,21,COc1ccc(OCC2c3cc(OC)c(OC)cc3CCN2C(=O)c2ccc(Cl)c(Cl)c2)cc1 (racemic),–
–,–,1.4,COc1ccc(OCC2c3cc(OC)c(OC)cc3CCN2C(=O)c2cccc(Cl)c2Cl)cc1 (racemic),–
inactive,2.8,2.8,COc1ccc(/C=C/C2c3cc(OC)c(OC)cc3CCN2C(=O)c2cccc(Br)c2)cc1 (racemic),–
inactive,1,1,COc1ccc(/C=C/C2c3ccc(OC)cc3CCN2C(=O)c2cccc(Cl)c2)cc1 (racemic),–
–,5.3,5.3,COc1ccc(OCC2c3cc(OC)c(OC)cc3CCN2C(=O)c2ccc(F)c(Cl)c2)cc1 (racemic),–
–,3.6,2.9,COc1ccc(OCC2c3cc(OC)c(OC)cc3CCN2C(=O)c2cccc(-c3ccccc3)c2)cc1 (racemic),–
inactive,–,17,COc1ccc(OCC2c3cc(OC)c(OC)cc3CCN2C(=O)c2cccc(CCl)c2)cc1 (racemic),Activity [4]: Active
–,5.4,3.7,COc1ccc(OCC2c3cc(OC)c(OC)cc3CCN2C(=O)c2cccc(C(Cl)Cl)c2)cc1 (racemic),–
–,–,9,COc1ccc(OCC2c3cc(OC)c(OC)cc3CCN2C(=O)c2cccs2)cc1 (racemic),–
–,–,23,CCc1ccc(OCC2c3cc(OC)c(OC)cc3CCN2C(=O)c2ccccc2)cc1 (racemic),–
–,–,12,COc1cc2c(cc1OC)C(COc1ccc(N(C)C)cc1)N(C(=O)c1cccc(Br)c1)CC2 (racemic),–
–,7.8,9,COc1ccc(OCC2c3c(cc(OC)cc3OC)CCN2C(=O)c2cccc(Br)c2)cc1 (racemic),–
–,5.7,7.5,COc1ccc(OCC2c3ccc(OC)cc3CCN2C(=O)c2ccccc2)cc1 (racemic),–
–,1.1,0.9,COc1ccc(OCC2c3cc(C)c(C)cc3CCN2C(=O)c2cccc(Br)c2)cc1 (racemic),–
–,–,24,COc1ccc(OCC2c3ccc(C)cc3CCN2C(=O)c2ccccc2)cc1 (racemic),–
–,4.7,5,COc1ccc(OCC2c3ccc(C)cc3CCN2C(=O)c2cccc(Cl)c2)cc1 (racemic),–
–,3.6,3.2,COc1ccc(OCC2c3ccc(C)cc3CCN2C(=O)c2cccc(Br)c2)cc1 (racemic),–
–,2.3,0.7,COc1ccc(OCC2c3ccc(OCc4ccccc4)cc3CCN2C(=O)c2ccccc2)cc1 (racemic),–
–,0.4,0.4,COc1ccc(OCC2c3ccc(OCc4ccccc4)cc3CCN2C(=O)c2cccc(Cl)c2)cc1 (racemic),–
inactive,15,11,COc1ccc(CCC2c3cc(OC)c(OC)cc3CCN2C(=O)c2cccc(Br)c2)cc1 (racemic),–
inactive,–,–,COc1ccc(CCC2c3cc(OC)c(OC)cc3CCN2C(=O)c2cccc(Cl)c2)cc1 (racemic),–
inactive,–,–,COc1ccc(OCC2c3cc(OC)c(OC)cc3CCN2C(=O)CN2CCOCC2)cc1 (racemic),–
inactive,–,–,COc1ccc(OCC2c3cc(OC)c(OC)cc3CCN2C(=O)c2ccc3ccccc3c2)cc1 (racemic),Activity [7]: 136%

# More lines, now with the values behind:
SMILES,Activity [2],EC50 [5] [µM],EC50 [6] [µM],further results
COc1cc2c(cc1OC)CN(C(=O)c1cccc(Br)c1)CC2,–,–,–,Activity [1]: 70%
COc1ccc(OCC2c3cc(OC)c(OC)cc3CCN2C(=O)c2cccc(C)c2)cc1 (racemic),–,5.5,6.2,–
COc1ccc(OCC2c3cc(OC)c(OC)cc3CCN2C(=S)Nc2cccc(C)c2)cc1 (racemic),–,4.9,5.2,–
COc1ccc(/C=C/C2c3cc(OC)c(OC)cc3CCN2C(=O)c2ccccc2)cc1 (racemic),inactive,35,35,–
COc1ccc(/C=C/C2c3cc(OC)c(OC)cc3CCN2C(=O)c2cccc(Cl)c2)cc1 (racemic),–,1.3,1.1,–
COc1ccc(OCC2c3cc(OC)c(OC)cc3CCN2C(=O)c2cc(Cl)cc(Cl)c2)cc1 (racemic),inactive,1.9,4.8,–
COc1ccc(OCC2c3cc(OC)c(OC)cc3CCN2C(=O)c2cccc(F)c2)cc1 (racemic),inactive,7,7.2,Activity [3]: inactive
COc1ccc(OCC2c3cc(OC)c(OC)cc3CCN2C(=O)c2cccc(I)c2)cc1 (racemic),–,4.9,4,–
COc1ccc(OCC2c3cc(OC)c(OC)cc3CCN2C(=O)c2cccc(C#N)c2)cc1 (racemic),inactive,7.7,29,–
COc1cc2c(cc1OC)C(COc1ccc(SC)cc1)N(C(=O)c1cccc(Cl)c1)CC2 (racemic),–,5.3,5.1,–
COc1cc2c(cc1OC)C(COc1ccc(N(C)C)cc1)N(C(=O)c1cccc(Cl)c1)CC2 (racemic),–,–,35,–
COc1ccc(OCC2c3cc4c(cc3CCN2C(=O)c2cccc(Cl)c2)OCO4)cc1 (racemic),inactive,7.4,16,–
COc1ccc(OCC2c3cc4c(cc3CCN2C(=O)c2cccc(Br)c2)OCO4)cc1 (racemic),–,3.4,3.2,–
COc1ccc(OCC2c3c(cc(OC)cc3OC)CCN2C(=O)c2ccccc2)cc1 (racemic),–,14,10,–
COc1ccc(OCC2c3c(cc(OC)cc3OC)CCN2C(=O)c2cccc(Cl)c2)cc1 (racemic),–,9.2,–,–
COc1ccc(OCC2c3ccc(OC)cc3CCN2C(=O)c2cccc(Br)c2)cc1 (racemic),inactive,2.9,2,–
COc1ccc(OCC2c3ccc(OC)cc3CCN2C(=O)c2cccc(C(C)=O)c2)cc1 (racemic),–,32,21,–
COc1ccc(OCC2c3cc(C)c(C)cc3CCN2C(=O)c2cccc(Cl)c2)cc1 (racemic),–,1.5,1.4,–
COc1ccc(/C=C/C2c3ccc(OC)cc3CCN2C(=O)c2cccc(Br)c2)cc1 (racemic),inactive,1.7,1.5,–
CCOc1ccc(OCC2c3cc(OC)c(OC)cc3CCN2C(=O)c2cccc(Br)c2)cc1 (racemic),–,–,–,Activity [4]: Active
CCOc1ccc(OCC2c3cc(OC)c(OC)cc3CCN2C(=O)c2cccc(Cl)c2)cc1 (racemic),–,–,–,Activity [4]: Active
COC(=O)c1ccc(OCC2c3cc(OC)c(OC)cc3CCN2C(=O)c2cccc(Cl)c2)cc1 (racemic),–,–,–,Activity [4]: Active
COc1ccc(OCC2c3cc(OC)c(OC)cc3CCN2C(=O)N2CCOCC2)cc1 (racemic),–,–,–,Activity [4]: Active
COc1ccc(OCC2c3cc(OC)c(OC)cc3CCN2C(=O)c2ccccc2C)cc1 (racemic),–,–,–,Activity [1]: 70%
COc1ccc(OCC2c3cc4c(cc3CCN2C(=O)c2ccccc2)OCO4)cc1 (racemic),–,–,–,Activity [1]: 70%
COc1ccc(OCC2c3ccc(OC)cc3CCN2C(=O)c2cccc(Cl)c2)cc1 (racemic),inactive,–,–,–
